# Reference: ChEMBL document CHEMBL4689842, “EUbOPEN Chemogenomics Library wave 1” (2021)
# Test system: Fibroblast
# Test: Multiplex assay against human fibroblast
# Assay type: toxicity, cell-based
# Procedure, shortened: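 Per cents of healthy-nucleus cells form the tubulin, mitochondrial-mass and membrane-permeability phenotype values. Live cells were stained at seeding with Hoechst33342, BioTracker Green Microtubule Cytoskeleton Dye, MitoTracker Red and Annexin V Alexa Fluor 680. After compound addition they were imaged on a CQ1 microscope at 37°C and 5% CO2, and CellPathfinder machine-learning gating split them into Hoechst high-intensity objects or normal cells, normal cells into healthy, pyknosed or fragmented nuclei, and pyknosed cells into mitotic or apoptotic.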
# [1] = 12 h, 1 µM, compound concentration 1 uM, replicate 1
# [2] = 12 h, 1 µM, compound concentration 1 uM, replicate 2
# [3] = 12 h, 10 µM, compound concentration 10 uM, replicate 1
# [4] = 12 h, 10 µM, compound concentration 10 uM, replicate 2
# [5] = 24 h, 1 µM, compound concentration 1 uM, replicate 1
# [6] = 24 h, 1 µM, compound concentration 1 uM, replicate 2
# [7] = 24 h, 10 µM, compound concentration 10 uM, replicate 1
# [8] = 24 h, 10 µM, compound concentration 10 uM, replicate 2
# [9] = 48 h, 1 µM, compound concentration 1 uM, replicate 1
# [10] = 48 h, 1 µM, compound concentration 1 uM, replicate 2
# [11] = 48 h, 10 µM, compound concentration 10 uM, replicate 1
# [12] = 48 h, 10 µM, compound concentration 10 uM, replicate 2
smiles,measurement,setting,value
CN1CCN(c2ccc(OC(F)(F)F)c(Nc3ncc4c(n3)-c3c(c(C(N)=O)nn3CCO)CC4)c2)CC1 [ONVANSERTIB],Population Apoptotic (%),[1],63%
same,Population Fragmented Nuclei (%),[1],23%
same,Population Healthy Nuclei (%),[1],35%
same,Population Hoechst High Intensity Objects (%),[1],19%
same,Population Membrane Permeable-Phenotype (%),[1],29%
same,Population Mitochondria Different-Phenotype (%),[1],10%
same,Population Mitotic Cells (%),[1],36%
same,Population Normal (%),[1],80%
same,Population Pyknosed Nuclei (%),[1],40%
same,Population Tubulin-Different-Phenotype (%),[1],41%
same,Total Cell Count,[1],168
same,Population Apoptotic (%),[2],25%
same,Population Fragmented Nuclei (%),[2],11%
same,Population Healthy Nuclei (%),[2],80%
same,Population Hoechst High Intensity Objects (%),[2],14%
same,Population Membrane Permeable-Phenotype (%),[2],0%
same,Population Mitochondria Different-Phenotype (%),[2],14%
same,Population Mitotic Cells (%),[2],75%
same,Population Normal (%),[2],85%
same,Population Pyknosed Nuclei (%),[2],7%
same,Population Tubulin-Different-Phenotype (%),[2],16%
same,Total Cell Count,[2],66
same,Population Apoptotic (%),[3],68%
same,Population Fragmented Nuclei (%),[3],34%
same,Population Healthy Nuclei (%),[3],36%
same,Population Hoechst High Intensity Objects (%),[3],15%
same,Population Membrane Permeable-Phenotype (%),[3],3%
same,Population Mitochondria Different-Phenotype (%),[3],9%
same,Population Mitotic Cells (%),[3],32%
same,Population Normal (%),[3],84%
same,Population Pyknosed Nuclei (%),[3],29%
same,Population Tubulin-Different-Phenotype (%),[3],64%
same,Population Apoptotic (%),[4],40%
same,Population Fragmented Nuclei (%),[4],9%
same,Population Healthy Nuclei (%),[4],78%
same,Population Hoechst High Intensity Objects (%),[4],19%
same,Population Membrane Permeable-Phenotype (%),[4],0%
same,Population Mitochondria Different-Phenotype (%),[4],84%
same,Population Mitotic Cells (%),[4],60%
same,Population Normal (%),[4],80%
same,Population Pyknosed Nuclei (%),[4],12%
same,Population Tubulin-Different-Phenotype (%),[4],78%
same,Total Cell Count,[4],61
same,Population Apoptotic (%),[5],53%
same,Population Fragmented Nuclei (%),[5],25%
same,Population Healthy Nuclei (%),[5],41%
same,Population Hoechst High Intensity Objects (%),[5],24%
same,Population Membrane Permeable-Phenotype (%),[5],25%
same,Population Mitochondria Different-Phenotype (%),[5],7%
same,Population Mitotic Cells (%),[5],46%
same,Population Normal (%),[5],75%
same,Population Pyknosed Nuclei (%),[5],33%
same,Population Tubulin-Different-Phenotype (%),[5],61%
same,Total Cell Count,[5],165
same,Population Apoptotic (%),[6],57%
same,Population Fragmented Nuclei (%),[6],21%
same,Population Healthy Nuclei (%),[6],65%
same,Population Hoechst High Intensity Objects (%),[6],5%
same,Population Membrane Permeable-Phenotype (%),[6],5%
same,Population Mitochondria Different-Phenotype (%),[6],32%
same,Population Mitotic Cells (%),[6],42%
same,Population Normal (%),[6],94%
same,Population Pyknosed Nuclei (%),[6],13%
same,Population Tubulin-Different-Phenotype (%),[6],11%
same,Total Cell Count,[6],73
same,Population Apoptotic (%),[7],58%
same,Population Fragmented Nuclei (%),[7],39%
same,Population Healthy Nuclei (%),[7],37%
same,Population Hoechst High Intensity Objects (%),[7],18%
same,Population Membrane Permeable-Phenotype (%),[7],28%
same,Population Mitochondria Different-Phenotype (%),[7],0%
same,Population Mitotic Cells (%),[7],41%
same,Population Normal (%),[7],81%
same,Population Pyknosed Nuclei (%),[7],23%
same,Population Tubulin-Different-Phenotype (%),[7],66%
same,Total Cell Count,[7],127
same,Population Apoptotic (%),[8],40%
same,Population Fragmented Nuclei (%),[8],11%
same,Population Healthy Nuclei (%),[8],77%
same,Population Hoechst High Intensity Objects (%),[8],16%
same,Population Membrane Permeable-Phenotype (%),[8],5%
same,Population Mitochondria Different-Phenotype (%),[8],82%
same,Population Mitotic Cells (%),[8],60%
same,Population Normal (%),[8],83%
same,Population Pyknosed Nuclei (%),[8],11%
same,Population Tubulin-Different-Phenotype (%),[8],55%
same,Total Cell Count,[8],55
same,Population Apoptotic (%),[9],53%
same,Population Fragmented Nuclei (%),[9],38%
same,Population Healthy Nuclei (%),[9],37%
same,Population Hoechst High Intensity Objects (%),[9],21%
same,Population Membrane Permeable-Phenotype (%),[9],25%
same,Population Mitochondria Different-Phenotype (%),[9],6%
same,Population Mitotic Cells (%),[9],46%
same,Population Normal (%),[9],78%
same,Population Pyknosed Nuclei (%),[9],24%
same,Population Tubulin-Different-Phenotype (%),[9],65%
same,Total Cell Count,[9],146
same,Population Apoptotic (%),[10],40%
same,Population Fragmented Nuclei (%),[10],25%
same,Population Healthy Nuclei (%),[10],68%
same,Population Hoechst High Intensity Objects (%),[10],17%
same,Population Membrane Permeable-Phenotype (%),[10],13%
same,Population Mitochondria Different-Phenotype (%),[10],1%
same,Population Mitotic Cells (%),[10],60%
same,Population Normal (%),[10],82%
same,Population Pyknosed Nuclei (%),[10],5%
same,Population Tubulin-Different-Phenotype (%),[10],23%
same,Population Apoptotic (%),[11],50%
same,Population Fragmented Nuclei (%),[11],46%
same,Population Healthy Nuclei (%),[11],40%
same,Population Hoechst High Intensity Objects (%),[11],23%
same,Population Membrane Permeable-Phenotype (%),[11],19%
same,Population Mitochondria Different-Phenotype (%),[11],9%
same,Population Mitotic Cells (%),[11],50%
same,Population Normal (%),[11],76%
same,Population Pyknosed Nuclei (%),[11],13%
same,Population Tubulin-Different-Phenotype (%),[11],69%
same,Total Cell Count,[11],136
same,Population Fragmented Nuclei (%),[12],37%
same,Population Healthy Nuclei (%),[12],58%
same,Population Hoechst High Intensity Objects (%),[12],20%
same,Population Membrane Permeable-Phenotype (%),[12],7%
same,Population Mitochondria Different-Phenotype (%),[12],4%
same,Population Normal (%),[12],79%
same,Population Pyknosed Nuclei (%),[12],4%
same,Population Tubulin-Different-Phenotype (%),[12],73%
same,Total Cell Count,[12],241
CN(C)CC#Cc1ccc(OCCCc2sc(N3CCc4cccc(C(=O)Nc5nc6ccccc6s5)c4C3)nc2C(=O)O)c(F)c1 [A-1155463],Population Apoptotic (%),[1],74%
same,Population Fragmented Nuclei (%),[1],27%
same,Population Healthy Nuclei (%),[1],44%
same,Population Hoechst High Intensity Objects (%),[1],12%
same,Population Membrane Permeable-Phenotype (%),[1],30%
same,Population Mitochondria Different-Phenotype (%),[1],9%
same,Population Mitotic Cells (%),[1],25%
same,Population Normal (%),[1],87%
same,Population Pyknosed Nuclei (%),[1],27%
same,Population Tubulin-Different-Phenotype (%),[1],46%
same,Total Cell Count,[1],111
same,Population Apoptotic (%),[2],66%
same,Population Fragmented Nuclei (%),[2],39%
same,Population Healthy Nuclei (%),[2],53%
same,Population Hoechst High Intensity Objects (%),[2],4%
same,Population Membrane Permeable-Phenotype (%),[2],13%
same,Population Mitochondria Different-Phenotype (%),[2],31%
same,Population Mitotic Cells (%),[2],33%
same,Population Normal (%),[2],95%
same,Population Pyknosed Nuclei (%),[2],7%
same,Population Tubulin-Different-Phenotype (%),[2],27%
same,Total Cell Count,[2],86
same,Population Apoptotic (%),[3],63%
same,Population Fragmented Nuclei (%),[3],24%
same,Population Healthy Nuclei (%),[3],41%
same,Population Hoechst High Intensity Objects (%),[3],11%
same,Population Membrane Permeable-Phenotype (%),[3],42%
same,Population Mitochondria Different-Phenotype (%),[3],4%
same,Population Mitotic Cells (%),[3],36%
same,Population Normal (%),[3],88%
same,Population Pyknosed Nuclei (%),[3],33%
same,Population Tubulin-Different-Phenotype (%),[3],74%
same,Total Cell Count,[3],173
same,Population Apoptotic (%),[4],86%
same,Population Fragmented Nuclei (%),[4],33%
same,Population Healthy Nuclei (%),[4],42%
same,Population Hoechst High Intensity Objects (%),[4],5%
same,Population Membrane Permeable-Phenotype (%),[4],24%
same,Population Mitochondria Different-Phenotype (%),[4],16%
same,Population Mitotic Cells (%),[4],13%
same,Population Normal (%),[4],94%
same,Population Pyknosed Nuclei (%),[4],23%
same,Population Tubulin-Different-Phenotype (%),[4],25%
same,Total Cell Count,[4],133
same,Population Apoptotic (%),[5],62%
same,Population Fragmented Nuclei (%),[5],30%
same,Population Healthy Nuclei (%),[5],33%
same,Population Hoechst High Intensity Objects (%),[5],11%
same,Population Membrane Permeable-Phenotype (%),[5],37%
same,Population Mitochondria Different-Phenotype (%),[5],7%
same,Population Mitotic Cells (%),[5],37%
same,Population Normal (%),[5],88%
same,Population Pyknosed Nuclei (%),[5],36%
same,Population Tubulin-Different-Phenotype (%),[5],50%
same,Total Cell Count,[5],134
same,Population Apoptotic (%),[6],50%
same,Population Fragmented Nuclei (%),[6],36%
same,Population Healthy Nuclei (%),[6],54%
same,Population Hoechst High Intensity Objects (%),[6],7%
same,Population Membrane Permeable-Phenotype (%),[6],13%
same,Population Mitochondria Different-Phenotype (%),[6],32%
same,Population Mitotic Cells (%),[6],50%
same,Population Normal (%),[6],92%
same,Population Pyknosed Nuclei (%),[6],9%
same,Population Tubulin-Different-Phenotype (%),[6],28%
same,Total Cell Count,[6],92
same,Population Apoptotic (%),[7],71%
same,Population Fragmented Nuclei (%),[7],27%
same,Population Healthy Nuclei (%),[7],50%
same,Population Hoechst High Intensity Objects (%),[7],9%
same,Population Membrane Permeable-Phenotype (%),[7],44%
same,Population Mitochondria Different-Phenotype (%),[7],2%
same,Population Mitotic Cells (%),[7],28%
same,Population Normal (%),[7],90%
same,Population Tubulin-Different-Phenotype (%),[7],76%
same,Total Cell Count,[7],170
same,Population Apoptotic (%),[8],81%
same,Population Fragmented Nuclei (%),[8],32%
same,Population Healthy Nuclei (%),[8],45%
same,Population Hoechst High Intensity Objects (%),[8],10%
same,Population Membrane Permeable-Phenotype (%),[8],20%
same,Population Mitochondria Different-Phenotype (%),[8],14%
same,Population Mitotic Cells (%),[8],18%
same,Population Normal (%),[8],89%
same,Population Pyknosed Nuclei (%),[8],22%
same,Population Tubulin-Different-Phenotype (%),[8],21%
same,Total Cell Count,[8],135
same,Population Apoptotic (%),[9],68%
same,Population Fragmented Nuclei (%),[9],31%
same,Population Healthy Nuclei (%),[9],34%
same,Population Hoechst High Intensity Objects (%),[9],18%
same,Population Membrane Permeable-Phenotype (%),[9],20%
same,Population Mitochondria Different-Phenotype (%),[9],3%
same,Population Mitotic Cells (%),[9],31%
same,Population Normal (%),[9],81%
same,Population Pyknosed Nuclei (%),[9],33%
same,Population Tubulin-Different-Phenotype (%),[9],56%
same,Total Cell Count,[9],106
same,Population Apoptotic (%),[10],80%
same,Population Fragmented Nuclei (%),[10],35%
same,Population Healthy Nuclei (%),[10],53%
same,Population Hoechst High Intensity Objects (%),[10],11%
same,Population Membrane Permeable-Phenotype (%),[10],28%
same,Population Mitochondria Different-Phenotype (%),[10],6%
same,Population Mitotic Cells (%),[10],20%
same,Population Normal (%),[10],88%
same,Population Pyknosed Nuclei (%),[10],10%
same,Population Tubulin-Different-Phenotype (%),[10],44%
same,Total Cell Count,[10],105
same,Population Apoptotic (%),[11],66%
same,Population Fragmented Nuclei (%),[11],38%
same,Population Healthy Nuclei (%),[11],39%
same,Population Hoechst High Intensity Objects (%),[11],10%
same,Population Membrane Permeable-Phenotype (%),[11],50%
same,Population Mitochondria Different-Phenotype (%),[11],10%
same,Population Mitotic Cells (%),[11],33%
same,Population Normal (%),[11],89%
same,Population Pyknosed Nuclei (%),[11],22%
same,Population Tubulin-Different-Phenotype (%),[11],81%
same,Total Cell Count,[11],135
same,Population Apoptotic (%),[12],95%
same,Population Fragmented Nuclei (%),[12],25%
same,Population Healthy Nuclei (%),[12],57%
same,Population Hoechst High Intensity Objects (%),[12],14%
same,Population Membrane Permeable-Phenotype (%),[12],35%
same,Population Mitochondria Different-Phenotype (%),[12],9%
same,Population Mitotic Cells (%),[12],4%
same,Population Normal (%),[12],85%
same,Population Pyknosed Nuclei (%),[12],17%
same,Population Tubulin-Different-Phenotype (%),[12],74%
same,Total Cell Count,[12],145
